# Data from ChEMBL document CHEMBL1153566, “5-Benzylidene-hydantoins: synthesis and antiproliferative activity on A549 lung cancer cell line” (Eur J Med Chem, 2009).
# pIC50: −log10 of the molar value. The source made the active and inactive calls. The calls are words filed in the database; no cut-off is given here.
# Tests used:
# A549 [1] = experiment: Antiproliferative activity against human A549 cells at 20 uM after 72 hrs by trypan blue exclusion method; type: functional; conditions: A549, 72 h
# A549 [2] = experiment: Induction of p53 protein expression in human A549 cells at 20 uM after 48 hrs by Western blot relative to untreated control; type: functional
# Method in brief: (§1)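 A549 cells (RPMI 1640, 2 mM glutamine, 10% FBS, 37 °C, 5% CO2) treated with compound; lysate proteins (50 µg) run on 5–15% SDS–PAGE, blotted to nitrocellulose, probed with mouse anti-human p53 (DO1) and anti-GAPDH monoclonals, then HRP secondary. p53 level given as fold increase over control; mean ± SD of three independent experiments, one-tailed Student's t-test.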
# A549 [3] = experiment: Induction of p53 protein expression in human A549 cells at 10 uM after 72 hrs by Western blot relative to untreated control; type: functional; method in brief: as §1
# A549 [4] = experiment: Induction of p53 protein expression in human A549 cells at 20 uM after 72 hrs by Western blot relative to untreated control; type: functional; method in brief: as §1
# A549 [5] = experiment: Induction of p53 protein expression in human A549 cells at 10 uM after 48 hrs by Western blot relative to untreated control; type: functional; method in brief: as §1
# A549 [6] = experiment: Induction of DNA damage in human A549 cells; type: functional, cell-based
# A549 [7] = experiment: Cell cycle arrest in human A549 cells assessed as accumulation at S phase; type: functional, cell-based
# [8] = biological target: Epidermal growth factor receptor (Homo sapiens, UniProt P00533); experiment: Inhibition of EGFR autophosphorylation in human A549 cells
# Chain of Epidermal growth factor receptor (P00533 whole entry): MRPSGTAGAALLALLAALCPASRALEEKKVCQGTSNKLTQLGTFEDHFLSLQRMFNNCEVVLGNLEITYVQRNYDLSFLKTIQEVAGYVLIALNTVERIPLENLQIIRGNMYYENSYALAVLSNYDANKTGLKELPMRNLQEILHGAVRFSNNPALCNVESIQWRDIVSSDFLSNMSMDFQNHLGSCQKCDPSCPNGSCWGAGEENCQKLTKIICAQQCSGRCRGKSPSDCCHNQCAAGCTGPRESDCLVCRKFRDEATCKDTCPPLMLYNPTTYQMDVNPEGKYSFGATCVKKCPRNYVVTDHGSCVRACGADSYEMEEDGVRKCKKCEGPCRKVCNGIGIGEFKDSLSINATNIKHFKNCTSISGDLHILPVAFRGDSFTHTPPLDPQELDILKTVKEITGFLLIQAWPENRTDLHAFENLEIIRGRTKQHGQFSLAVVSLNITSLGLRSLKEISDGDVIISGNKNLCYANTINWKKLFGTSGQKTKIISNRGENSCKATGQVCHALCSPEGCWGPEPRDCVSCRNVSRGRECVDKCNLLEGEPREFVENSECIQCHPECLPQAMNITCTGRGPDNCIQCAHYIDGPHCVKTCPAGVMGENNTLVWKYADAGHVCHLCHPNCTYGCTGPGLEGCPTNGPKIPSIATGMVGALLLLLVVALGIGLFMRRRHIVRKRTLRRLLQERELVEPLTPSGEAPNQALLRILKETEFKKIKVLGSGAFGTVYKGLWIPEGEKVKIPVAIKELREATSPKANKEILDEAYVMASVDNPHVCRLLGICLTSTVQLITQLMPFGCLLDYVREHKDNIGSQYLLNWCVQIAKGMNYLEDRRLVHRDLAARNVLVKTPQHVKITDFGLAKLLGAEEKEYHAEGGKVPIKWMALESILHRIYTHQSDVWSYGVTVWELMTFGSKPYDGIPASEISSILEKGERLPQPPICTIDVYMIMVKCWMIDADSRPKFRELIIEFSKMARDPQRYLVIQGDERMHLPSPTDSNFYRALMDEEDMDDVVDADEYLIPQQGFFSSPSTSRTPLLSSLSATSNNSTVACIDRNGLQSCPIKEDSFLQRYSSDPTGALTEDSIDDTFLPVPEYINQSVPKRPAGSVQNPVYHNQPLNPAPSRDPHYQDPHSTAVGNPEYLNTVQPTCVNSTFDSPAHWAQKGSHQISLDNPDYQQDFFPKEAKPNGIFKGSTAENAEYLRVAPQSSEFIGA
SMILES,inhibition at 20 µM (A549 [1]),fold change (FC) (A549 [2]),further results
CCCCCCN1C(=O)NC(=O)/C1=C/c1ccccc1,0%,,
CC(=O)Nc1ccc(/C=C2\C(=O)NC(=O)N2CCc2ccccc2)cc1,39%,1.7,
O=C1NC(=O)N(CCc2ccccc2)/C1=C/c1cccc(O)c1,28%,0.9,
CCCCN1C(=O)NC(=O)/C1=C\c1ccc(Cl)cc1,29%,,
O=C1NC(=O)N(Cc2ccccc2)/C1=C\c1ccccc1,42%,1.7,fold change (FC) (A549 [3]): 1.8; fold change (FC) (A549 [4]): 2.6; fold change (FC) (A549 [5]): 1.1
O=C1NC(=O)N(c2ccccc2)/C1=C/c1ccccc1,18%,,
O=C1NC(=O)N(Cc2ccccc2)/C1=C/c1ccccc1,2.9%,,
O=C1NC(=O)N(CCc2ccccc2)/C1=C/c1ccccc1,9.4%,1.2,
CCCCN1C(=O)NC(=O)/C1=C/c1ccc(Cl)cc1,26%,,
CN1C(=O)NC(=O)/C1=C\c1ccccc1,5.7%,1.1,
CCCCN1C(=O)NC(=O)/C1=C\c1ccccc1,6.8%,,
O=C1NC(=O)N(CCc2ccccc2)/C1=C/c1ccc(O)cc1,53%,2.3,fold change (FC) (A549 [3]): 1.4; fold change (FC) (A549 [4]): 3.2; Activity (A549 [6]): Active; Activity (A549 [7]): Active; pIC50 [8]: 4.72; fold change (FC) (A549 [5]): 1
O=C1NC(=O)N(CCc2ccccc2)/C1=C\c1ccccc1,42%,1.3,
O=C1NC(=O)N(CCc2cccc(Cl)c2)/C1=C/c1ccccc1,10%,,
CCCCCCN1C(=O)NC(=O)/C1=C\c1ccccc1,14%,,
O=C1NC(=O)N(Cc2ccccc2)/C1=C/c1ccc(O)cc1,41%,1.8,
CC(=O)Nc1ccc(/C=C2/C(=O)NC(=O)N2CCc2ccccc2)cc1,32%,,
O=C1NC(=O)N(CCc2ccccc2)/C1=C\c1ccc(O)cc1,44%,1.5,fold change (FC) (A549 [3]): 1.7; fold change (FC) (A549 [4]): 2.7; fold change (FC) (A549 [5]): 0.9
CCCCN1C(=O)NC(=O)/C1=C/c1ccccc1,18%,,
O=C1NC(=O)N(CCc2ccccc2)/C1=C\c1cccc(O)c1,40%,1.1,
O=C1NC(=O)N(c2ccccc2)/C1=C\c1ccccc1,26%,,
O=C1NC(=O)N(CCc2ccccc2)/C1=C/c1cccc(Cl)c1,35%,,
O=C1NC(=O)N(CCc2cccc(Cl)c2)/C1=C\c1ccccc1,49%,1.5,fold change (FC) (A549 [3]): 1.1; fold change (FC) (A549 [4]): 2.2; fold change (FC) (A549 [5]): 0.7
O=C1NC(=O)N(CCc2ccccc2)/C1=C\c1cccc(Cl)c1,43%,1.2,fold change (FC) (A549 [3]): 1.4; fold change (FC) (A549 [4]): 1.9; fold change (FC) (A549 [5]): 0.9
O=C1NC(=O)N(CCc2ccccc2)[C@@H]1Cc1ccccc1,7.2%,1,
O=C1NC(=O)N(Cc2ccccc2)/C1=C\c1ccc(O)cc1,32%,2,
CN1C(=O)NC(=O)/C1=C/c1ccccc1,16%,1,
COc1ccc(/C=C2\C(=O)NC(=O)N2CCc2ccccc2)cc1,35%,1,
CN1C(=O)/C(=C\c2ccccc2)N(CCc2ccccc2)C1=O,31%,1,
CN1C(=O)/C(=C/c2ccccc2)N(CCc2ccccc2)C1=O,45%,1,
